Results: paper PMC3372638 (Journal of Molecular Biology, 2012)

Key:
HsP5CDH [1] = biological target: T1, HsP5CDH (Homo sapiens, UniProt P30038); assay: isothermal titration calorimetry; type: binding
T1 sequence (P30038 18-563): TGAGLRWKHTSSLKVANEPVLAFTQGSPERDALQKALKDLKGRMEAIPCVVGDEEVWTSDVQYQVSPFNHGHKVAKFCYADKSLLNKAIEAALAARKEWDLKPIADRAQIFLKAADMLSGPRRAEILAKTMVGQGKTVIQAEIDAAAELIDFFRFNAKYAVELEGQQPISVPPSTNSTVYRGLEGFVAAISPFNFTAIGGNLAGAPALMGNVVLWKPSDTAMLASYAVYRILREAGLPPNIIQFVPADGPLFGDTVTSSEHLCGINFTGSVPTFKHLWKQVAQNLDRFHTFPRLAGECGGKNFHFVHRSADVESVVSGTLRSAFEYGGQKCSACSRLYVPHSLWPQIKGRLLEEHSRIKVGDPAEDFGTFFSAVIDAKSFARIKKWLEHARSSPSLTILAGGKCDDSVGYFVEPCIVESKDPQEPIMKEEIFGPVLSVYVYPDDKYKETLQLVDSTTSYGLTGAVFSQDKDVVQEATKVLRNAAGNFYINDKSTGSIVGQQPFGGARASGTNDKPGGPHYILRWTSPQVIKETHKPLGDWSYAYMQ
How it was run: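 His-tagged human P5CDH was expressed in E. coli BL21(DE3)pLysS and purified by Ni2+-affinity then anion exchange. It was dialysed into 50 mM Tris, 50 mM NaCl, 0.5 mM THP, 0.5 mM EDTA, 5 % glycerol, pH 8.0, with NAD+ dissolved in the dialysate and pH-matched. Run at 25 °C: 20 μl NAD+ injections every 240 s, 250 rpm, 4 μl pre-injection discarded. Three titrations (30, 34, 47 μM protein) were fitted globally to a single-site model.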

HsP5CDH [2] = biological target: T2, HsP5CDH (Homo sapiens, UniProt P30038, S352A); assay: isothermal titration calorimetry; type: binding
T2 sequence (P30038 18-563 S352A): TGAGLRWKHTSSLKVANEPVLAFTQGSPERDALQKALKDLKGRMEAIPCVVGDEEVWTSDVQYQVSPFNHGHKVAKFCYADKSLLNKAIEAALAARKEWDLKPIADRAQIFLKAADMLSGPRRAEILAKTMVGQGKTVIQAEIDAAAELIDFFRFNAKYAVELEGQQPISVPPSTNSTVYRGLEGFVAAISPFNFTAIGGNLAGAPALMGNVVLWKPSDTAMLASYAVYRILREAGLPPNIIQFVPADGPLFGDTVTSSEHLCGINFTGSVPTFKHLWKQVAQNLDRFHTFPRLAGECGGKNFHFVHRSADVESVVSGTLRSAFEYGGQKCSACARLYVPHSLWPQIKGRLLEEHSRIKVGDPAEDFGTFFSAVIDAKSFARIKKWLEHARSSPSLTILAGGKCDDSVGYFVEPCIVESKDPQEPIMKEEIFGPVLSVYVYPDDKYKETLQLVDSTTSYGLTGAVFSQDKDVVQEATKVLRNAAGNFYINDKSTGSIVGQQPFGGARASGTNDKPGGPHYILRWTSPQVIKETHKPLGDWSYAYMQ
How it was run: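 Site-directed S352A mutant of His-tagged human P5CDH was expressed in E. coli BL21(DE3)pLysS and purified by Ni2+-affinity and anion exchange. It was dialysed into 50 mM Tris, 50 mM NaCl, 0.5 mM THP, 0.5 mM EDTA, 5 % glycerol, pH 8.0, with NAD+ in the dialysate and pH-matched. Titrated at 25 °C: 20 μl injections at 240-s intervals, 250 rpm, 4 μl pre-injection discarded. Fitted to a single-site binding model.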

AUC = biological target: the molecule itself; assay: AUC
crystal structure = biological target: the molecule itself; assay: crystal structure

Molecule: NC(=O)c1ccc[n+]([C@@H]2O[C@H](COP(=O)(O)OP(=O)(O)OC[C@H]3O[C@@H](n4cnc5c(N)ncnc54)[C@H](O)[C@@H]3O)[C@@H](O)[C@H]2O)c1 [NAD^+]
- Kd (HsP5CDH [1]): 15 µM
- Kd (HsP5CDH [2]): 10 µM

B1: human Δ1-pyrroline-5-carboxylate dehydrogenase (enzyme, UniProt P30038-1 18-563, looked up)
chain: TGAGLRWKHTSSLKVANEPVLAFTQGSPERDALQKALKDLKGRMEAIPCVVGDEEVWTSDVQYQVSPFNHGHKVAKFCYADKSLLNKAIEAALAARKEWDLKPIADRAQIFLKAADMLSGPRRAEILAKTMVGQGKTVIQAEIDAAAELIDFFRFNAKYAVELEGQQPISVPPSTNSTVYRGLEGFVAAISPFNFTAIGGNLAGAPALMGNVVLWKPSDTAMLASYAVYRILREAGLPPNIIQFVPADGPLFGDTVTSSEHLCGINFTGSVPTFKHLWKQVAQNLDRFHTFPRLAGECGGKNFHFVHRSADVESVVSGTLRSAFEYGGQKCSACSRLYVPHSLWPQIKGRLLEEHSRIKVGDPAEDFGTFFSAVIDAKSFARIKKWLEHARSSPSLTILAGGKCDDSVGYFVEPCIVESKDPQEPIMKEEIFGPVLSVYVYPDDKYKETLQLVDSTTSYGLTGAVFSQDKDVVQEATKVLRNAAGNFYINDKSTGSIVGQQPFGGARASGTNDKPGGPHYILRWTSPQVIKETHKPLGDWSYAYMQ
- stoichiometry N (AUC): 2

B2: human Δ1-pyrroline-5-carboxylate dehydrogenase with Ser352 mutated to Leu (enzyme, UniProt P30038-1 18-563, looked up)
chain: TGAGLRWKHTSSLKVANEPVLAFTQGSPERDALQKALKDLKGRMEAIPCVVGDEEVWTSDVQYQVSPFNHGHKVAKFCYADKSLLNKAIEAALAARKEWDLKPIADRAQIFLKAADMLSGPRRAEILAKTMVGQGKTVIQAEIDAAAELIDFFRFNAKYAVELEGQQPISVPPSTNSTVYRGLEGFVAAISPFNFTAIGGNLAGAPALMGNVVLWKPSDTAMLASYAVYRILREAGLPPNIIQFVPADGPLFGDTVTSSEHLCGINFTGSVPTFKHLWKQVAQNLDRFHTFPRLAGECGGKNFHFVHRSADVESVVSGTLRSAFEYGGQKCSACLRLYVPHSLWPQIKGRLLEEHSRIKVGDPAEDFGTFFSAVIDAKSFARIKKWLEHARSSPSLTILAGGKCDDSVGYFVEPCIVESKDPQEPIMKEEIFGPVLSVYVYPDDKYKETLQLVDSTTSYGLTGAVFSQDKDVVQEATKVLRNAAGNFYINDKSTGSIVGQQPFGGARASGTNDKPGGPHYILRWTSPQVIKETHKPLGDWSYAYMQ
- binding result (crystal structure): binds

B3: human Δ1-pyrroline-5-carboxylate dehydrogenase with Ser352 mutated to Ala (enzyme, UniProt P30038-1 18-563, looked up)
chain: TGAGLRWKHTSSLKVANEPVLAFTQGSPERDALQKALKDLKGRMEAIPCVVGDEEVWTSDVQYQVSPFNHGHKVAKFCYADKSLLNKAIEAALAARKEWDLKPIADRAQIFLKAADMLSGPRRAEILAKTMVGQGKTVIQAEIDAAAELIDFFRFNAKYAVELEGQQPISVPPSTNSTVYRGLEGFVAAISPFNFTAIGGNLAGAPALMGNVVLWKPSDTAMLASYAVYRILREAGLPPNIIQFVPADGPLFGDTVTSSEHLCGINFTGSVPTFKHLWKQVAQNLDRFHTFPRLAGECGGKNFHFVHRSADVESVVSGTLRSAFEYGGQKCSACARLYVPHSLWPQIKGRLLEEHSRIKVGDPAEDFGTFFSAVIDAKSFARIKKWLEHARSSPSLTILAGGKCDDSVGYFVEPCIVESKDPQEPIMKEEIFGPVLSVYVYPDDKYKETLQLVDSTTSYGLTGAVFSQDKDVVQEATKVLRNAAGNFYINDKSTGSIVGQQPFGGARASGTNDKPGGPHYILRWTSPQVIKETHKPLGDWSYAYMQ
- binding result (crystal structure): binds
